Data as given in ChEMBL document CHEMBL3352570, “ST7612AA1, a thioacetate-ω(γ-lactam carboxamide) derivative selected from a novel generation of oral HDAC inhibitors” (J Med Chem, 2014).
One block for each compound: values may come before it. Calls of active or inactive are those of the source. The rule behind the calls is not given here.

Columns and labels:
Histone deacetylase 11 = target: T1, Histone deacetylase 11 (Homo sapiens, UniProt Q96DB2); experiment: Inhibition of HDAC11 (unknown origin) using fluorogenic tetrapeptide RHKK(Ac) substrate by fluorescence assay
T1 sequence (Q96DB2 whole entry): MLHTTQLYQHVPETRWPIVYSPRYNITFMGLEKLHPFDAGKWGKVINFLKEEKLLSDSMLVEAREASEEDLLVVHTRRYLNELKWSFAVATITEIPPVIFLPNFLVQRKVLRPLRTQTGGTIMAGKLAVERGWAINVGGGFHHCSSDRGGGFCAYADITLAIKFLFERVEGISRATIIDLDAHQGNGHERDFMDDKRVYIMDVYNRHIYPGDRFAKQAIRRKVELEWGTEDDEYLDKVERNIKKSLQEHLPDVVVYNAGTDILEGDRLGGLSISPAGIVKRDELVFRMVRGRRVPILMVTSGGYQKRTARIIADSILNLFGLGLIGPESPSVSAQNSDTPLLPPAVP

Histone deacetylase 1 = Histone deacetylase 1 (Homo sapiens, UniProt Q13547); experiment: Inhibition of HDAC1 (unknown origin) using fluorogenic tetrapeptide RHKK(Ac) substrate by fluorescence assay
Histone deacetylase 1, sequence (Q13547 whole entry): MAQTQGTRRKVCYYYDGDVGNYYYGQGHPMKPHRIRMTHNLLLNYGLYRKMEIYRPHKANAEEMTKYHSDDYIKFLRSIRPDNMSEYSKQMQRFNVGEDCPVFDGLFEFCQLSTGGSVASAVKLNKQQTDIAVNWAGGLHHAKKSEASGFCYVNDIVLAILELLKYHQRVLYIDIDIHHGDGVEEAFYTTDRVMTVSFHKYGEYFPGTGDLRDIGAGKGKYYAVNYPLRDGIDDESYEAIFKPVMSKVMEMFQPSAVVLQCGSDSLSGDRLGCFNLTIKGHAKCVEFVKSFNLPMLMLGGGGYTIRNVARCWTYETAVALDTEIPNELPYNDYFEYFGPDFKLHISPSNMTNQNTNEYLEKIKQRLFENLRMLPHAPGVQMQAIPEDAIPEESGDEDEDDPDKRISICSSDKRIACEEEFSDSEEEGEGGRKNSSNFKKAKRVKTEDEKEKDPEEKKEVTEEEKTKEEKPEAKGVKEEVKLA

[1] = target: T2, Polyamine deacetylase HDAC10 (Homo sapiens, UniProt Q969S8); experiment: Inhibition of HDAC10 (unknown origin) using fluorogenic tetrapeptide RHKK(Ac) substrate by fluorescence assay
T2 sequence (Q969S8 whole entry): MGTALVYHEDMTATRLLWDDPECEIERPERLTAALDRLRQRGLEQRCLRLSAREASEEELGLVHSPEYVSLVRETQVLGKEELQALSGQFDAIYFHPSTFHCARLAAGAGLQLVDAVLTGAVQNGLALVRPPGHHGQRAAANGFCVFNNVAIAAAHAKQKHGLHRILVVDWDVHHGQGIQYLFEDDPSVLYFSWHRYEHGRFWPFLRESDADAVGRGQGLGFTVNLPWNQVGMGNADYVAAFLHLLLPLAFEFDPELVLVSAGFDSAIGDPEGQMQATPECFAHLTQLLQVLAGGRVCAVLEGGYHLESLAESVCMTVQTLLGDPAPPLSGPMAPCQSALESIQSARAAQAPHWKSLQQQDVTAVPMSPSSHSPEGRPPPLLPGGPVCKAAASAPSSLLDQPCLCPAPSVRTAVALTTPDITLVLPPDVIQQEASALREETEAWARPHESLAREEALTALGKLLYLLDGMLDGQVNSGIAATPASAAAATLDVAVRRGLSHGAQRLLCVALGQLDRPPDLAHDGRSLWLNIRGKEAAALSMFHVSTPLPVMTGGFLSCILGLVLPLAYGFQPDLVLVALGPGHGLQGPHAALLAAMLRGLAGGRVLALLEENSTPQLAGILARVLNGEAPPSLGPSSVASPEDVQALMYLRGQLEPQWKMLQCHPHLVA

Histone deacetylase 3 = Histone deacetylase 3 (Homo sapiens, UniProt O15379); experiment: Inhibition of HDAC3 (unknown origin) using fluorogenic tetrapeptide RHKK(Ac) substrate by fluorescence assay
Histone deacetylase 3, sequence (O15379 whole entry): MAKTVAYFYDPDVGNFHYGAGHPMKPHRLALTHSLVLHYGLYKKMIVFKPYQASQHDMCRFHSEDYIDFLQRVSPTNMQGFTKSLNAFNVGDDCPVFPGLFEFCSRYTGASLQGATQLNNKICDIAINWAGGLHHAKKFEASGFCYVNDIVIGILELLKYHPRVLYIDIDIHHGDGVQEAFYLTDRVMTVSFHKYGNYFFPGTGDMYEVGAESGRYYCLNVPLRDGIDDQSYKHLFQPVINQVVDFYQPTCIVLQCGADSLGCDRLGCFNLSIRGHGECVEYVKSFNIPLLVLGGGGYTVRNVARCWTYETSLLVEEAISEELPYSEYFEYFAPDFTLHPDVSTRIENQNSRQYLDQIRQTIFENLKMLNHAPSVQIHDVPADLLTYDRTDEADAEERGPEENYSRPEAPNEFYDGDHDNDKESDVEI

Histone deacetylase 2 = Histone deacetylase 2 (Homo sapiens, UniProt Q92769); experiment: Inhibition of HDAC2 (unknown origin) using fluorogenic tetrapeptide RHKK(Ac) substrate at <50 uM by fluorescence assay
Histone deacetylase 2, sequence (Q92769 whole entry, the tested form may be a part): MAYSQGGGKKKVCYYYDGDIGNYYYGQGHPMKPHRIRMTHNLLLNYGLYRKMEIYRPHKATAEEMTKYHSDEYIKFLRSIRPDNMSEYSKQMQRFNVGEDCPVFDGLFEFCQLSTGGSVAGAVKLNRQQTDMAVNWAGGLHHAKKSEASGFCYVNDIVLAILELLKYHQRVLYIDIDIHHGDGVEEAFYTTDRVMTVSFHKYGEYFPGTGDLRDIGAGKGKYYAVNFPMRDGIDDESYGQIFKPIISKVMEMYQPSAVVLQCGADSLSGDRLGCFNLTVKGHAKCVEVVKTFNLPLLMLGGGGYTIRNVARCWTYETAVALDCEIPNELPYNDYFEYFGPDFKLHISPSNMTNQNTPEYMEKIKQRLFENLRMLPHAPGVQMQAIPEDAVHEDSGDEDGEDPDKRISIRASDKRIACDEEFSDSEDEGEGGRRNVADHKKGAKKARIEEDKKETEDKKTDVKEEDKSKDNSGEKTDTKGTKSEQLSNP
Summary of the method: (§1)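 Fluorogenic assay with the tetrapeptide RHKK(Ac) substrate (p53 residues 379–382) at 50 μM.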

[2] = target: T3, Protein deacetylase HDAC6 (Homo sapiens) (UniProt Q9UBN7); experiment: Inhibition of HDAC6 (unknown origin) using fluorogenic tetrapeptide RHKK(Ac) substrate at <50 uM by fluorescence assay; summary of the method: as §1
T3 sequence (whole entry): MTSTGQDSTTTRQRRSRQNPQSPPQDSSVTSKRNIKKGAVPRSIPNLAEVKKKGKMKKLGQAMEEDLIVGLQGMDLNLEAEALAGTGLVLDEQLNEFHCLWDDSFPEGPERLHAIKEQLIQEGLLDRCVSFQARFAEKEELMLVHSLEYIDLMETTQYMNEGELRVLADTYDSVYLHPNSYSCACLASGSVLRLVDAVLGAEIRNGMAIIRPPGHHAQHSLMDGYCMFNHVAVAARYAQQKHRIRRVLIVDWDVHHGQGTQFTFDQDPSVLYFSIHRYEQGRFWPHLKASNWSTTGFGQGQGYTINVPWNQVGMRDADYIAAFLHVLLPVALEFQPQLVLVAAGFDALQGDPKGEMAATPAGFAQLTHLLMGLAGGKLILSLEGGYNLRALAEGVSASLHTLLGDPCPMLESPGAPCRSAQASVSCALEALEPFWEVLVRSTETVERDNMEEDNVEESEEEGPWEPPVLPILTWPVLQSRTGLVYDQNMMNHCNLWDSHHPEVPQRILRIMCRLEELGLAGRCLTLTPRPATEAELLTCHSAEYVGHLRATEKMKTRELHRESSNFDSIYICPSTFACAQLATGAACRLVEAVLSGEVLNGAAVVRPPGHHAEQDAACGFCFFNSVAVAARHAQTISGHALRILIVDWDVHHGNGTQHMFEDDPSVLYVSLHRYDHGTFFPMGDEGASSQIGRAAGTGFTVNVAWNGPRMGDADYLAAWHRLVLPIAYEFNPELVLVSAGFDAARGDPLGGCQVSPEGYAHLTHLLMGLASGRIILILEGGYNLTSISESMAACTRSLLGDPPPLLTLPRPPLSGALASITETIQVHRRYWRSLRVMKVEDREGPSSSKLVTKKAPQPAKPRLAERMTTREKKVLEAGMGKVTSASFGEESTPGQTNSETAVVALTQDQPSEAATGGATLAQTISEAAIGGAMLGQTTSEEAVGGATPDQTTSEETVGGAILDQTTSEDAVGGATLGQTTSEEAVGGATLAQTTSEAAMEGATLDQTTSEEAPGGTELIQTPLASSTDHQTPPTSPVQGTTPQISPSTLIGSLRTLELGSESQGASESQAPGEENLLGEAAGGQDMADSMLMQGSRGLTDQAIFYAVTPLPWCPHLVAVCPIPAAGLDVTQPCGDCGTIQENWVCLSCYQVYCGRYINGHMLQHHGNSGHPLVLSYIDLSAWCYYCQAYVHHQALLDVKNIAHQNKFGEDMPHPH

[3] = target: T4, Histone deacetylase 8 (Homo sapiens) (UniProt Q9BY41); experiment: Inhibition of HDAC8 (unknown origin) using fluorogenic tetrapeptide RHK(Ac)K(Ac) substrate at <50 uM by fluorescence assay
T4 sequence (whole entry): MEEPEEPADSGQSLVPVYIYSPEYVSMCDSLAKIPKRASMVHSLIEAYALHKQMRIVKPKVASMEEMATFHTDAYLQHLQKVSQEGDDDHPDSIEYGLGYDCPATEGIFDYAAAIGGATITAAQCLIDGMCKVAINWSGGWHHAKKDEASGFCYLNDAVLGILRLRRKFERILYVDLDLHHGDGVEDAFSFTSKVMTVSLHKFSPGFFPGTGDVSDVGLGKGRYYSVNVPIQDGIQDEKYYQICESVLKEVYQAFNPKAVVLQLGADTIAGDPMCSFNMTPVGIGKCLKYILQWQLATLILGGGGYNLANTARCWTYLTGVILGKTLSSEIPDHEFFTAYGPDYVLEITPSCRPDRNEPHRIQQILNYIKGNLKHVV
Summary of the method: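 The HDAC8 assay used the diacetylated fluorogenic substrate RHK(Ac)K(Ac) at 50 μM.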

[4] = Intrinsic clearance in human hepatocytes assessed per million cells at 5 uM by LCMS/MS analysis; format: ADME, cell-based, Hepatocyte; details: read-out: CLH
Summary of the method: (§2)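 Incubation in human hepatocytes. […] Values are means of at least three experiments.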

Mus musculus [5] = experiment: Toxicity in human A2780 cells xenografted athymic nude mouse assessed as body weight loss at 100 mg/kg, po qd for 5 days a week for 2 weeks; format: organism-based; set-up: dose 100 mg/kg, route oral; details: in vivo
Summary of the method: (§3)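 Nude mice (female, athymic, 5–6 weeks) carried sc right-flank xenografts of 5 × 10⁶ cells per 100 μL. Oral treatment once daily started 3 days after inoculation.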

[6] = Stability of the compound in aqueous solution at pH 7.4 after 24 hrs; format: physicochemical; details: buffer, pH 7.4, 24 h
Summary of the method: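 Stability in aqueous solution at pH 7.4 over 24 h.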

[7] = Half life in human hepatocytes at 5 uM by LCMS/MS analysis; format: ADME, cell-based, Hepatocyte; summary of the method: as §2
[8] = Stability of the compound in aqueous solution at pH 1.2 after 3 hrs; details: buffer, pH 1.2, 3 h
Histone deacetylase [9] = experiment: Inhibition of HDAC-mediated tubulin deacetylation in human NCI-H460 cells after 3 hrs by Western blot analysis; format: cell-based
Summary of the method: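 Cells (NCI-H460) were treated for 3 h with graded concentrations. The cytoplasmic fraction was collected after HNB/1% NP-40 lysis and centrifugation of nuclei at 2000g. This fraction was resolved by SDS-PAGE and probed for acetylated α-tubulin against α-tubulin and β-actin. Bands were detected by ECL and quantified by densitometry after normalization; IC50 fitted; means of at least two experiments.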

[10] = Efflux ratio of permeability from apical to basolateral side to basolateral to apical side of human Caco2 cells in presence of digoxin; format: ADME, cell-based; details: caco-2
Summary of the method: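 Caco-2 AB/BA flux ratio measured with digoxin coincubated with test and reference compounds. Means of at least three experiments.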

Mus musculus [11] = experiment: Toxicity in human A2780 cells xenografted athymic nude mouse assessed as body weight loss at 60 mg/kg, po qd for 5 days a week for 3 weeks; format: organism-based; set-up: dose 60 mg/kg, route oral; details: in vivo, in the assay text read “for 2 weeks” for “for 3 weeks”; summary of the method: as §3
NCI-H460 = experiment: Cytotoxicity against human NCI-H460 cells after 24 hrs by SRB assay; format: functional, cell-based; details: NCI-H460, 24 h
Summary of the method: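 NCI-H460 cells were grown in RPMI-1640 with L-glutamine, 10% heat-inactivated FCS and 50 μg/mL gentamicin. Cells were seeded at about 10% confluence and allowed to recover for 24 h. They were exposed to varying concentrations for 24 h, washed, then cultured a further 48 h. Surviving cells were measured by SRB. IC50 is the 50% reduction in cell number versus vehicle, from dose–response curve fitting; means of at least three experiments.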

[12] = Cytotoxicity against human HCT116 cells after 24 hrs by SRB assay; format: functional, cell-based; details: HCT-116, 24 h
Summary of the method: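 HCT116 cells were cultured in McCoy's 5A with L-glutamine, 10% heat-inactivated FCS and 50 μg/mL gentamicin. After seeding at about 10% confluence and a 24 h recovery, they received drug for 24 h. Drug was washed out and cells were incubated 48 h more before SRB staining. IC50 is the 50% cell-number reduction versus vehicle, from fitted dose–response curves; means of at least two experiments.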

Histone deacetylase [13] = experiment: Inhibition of HDAC-mediated histone H4 deacetylation in human NCI-H460 cells after 3 hrs by Western blot analysis; format: cell-based
Summary of the method: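 NCI-H460 cells were plated the day before and treated 3 h across a dose range. Cells were washed with DPBS containing 5 mM NaB and lysed in HNB buffer with 1% NP-40. Histones were acid-extracted from nuclei with 0.4 equiv/L H2SO4 and precipitated with acetone. Blots were probed for acetyl-H4 against total H4. Read-out was ECL and densitometry after normalization; IC50 fitted; means of at least two experiments.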

A2780 = experiment: Antitumor activity against human A2780 cells xenografted in athymic nude mouse assessed as tumor volume inhibition at 60 mg/kg, po qd for 5 days a week for 3 weeks; format: functional; details: in the assay text read “for 2 weeks” for “for 3 weeks”
Summary of the method: (§4)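 Female athymic nude mice, 5–6 weeks old, were inoculated sc in the right flank with 5 × 10⁶ exponentially growing tumor cells per 100 μL. Oral dosing once daily began 3 days after tumor injection, in Solutol HS15 diluted 1/20 in water. Tumor volume inhibition was calculated as TVI% = 100 − [(mean TV treated/mean TV control) × 100].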

[14] = Solubility of the compound in Solutol HS15
[15] = Efflux ratio of permeability from apical to basolateral side to basolateral to apical side of human Caco2 cells; format: ADME, cell-based; details: caco-2
Summary of the method: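 Caco-2 monolayers; the efflux ratio is flux in the apical-to-basolateral direction over flux in the basolateral-to-apical direction. Means of at least three experiments.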

[16] = Antitumor activity against human HCT116 cells xenografted in athymic nude mouse assessed as tumor volume inhibition at 60 mg/kg, po qd for 5 days a week for 3 weeks; format: functional; details: HCT-116; summary of the method: as §4
Mus musculus [17] = experiment: Toxicity in human HCT116 cells xenografted athymic nude mouse assessed as body weight loss at 60 mg/kg, po qd for 5 days a week for 3 weeks; format: organism-based, HCT-116; set-up: dose 60 mg/kg, route oral; details: in vivo; summary of the method: as §3

IC50 (Histone deacetylase 11): 949 nM
IC50 (Histone deacetylase 1): 1750 nM
IC50 [1]: 2930 nM
IC50 (Histone deacetylase 3): 35800 nM
inhibition (Histone deacetylase 2): inactive
inhibition [2]: inactive
inhibition [3]: inactive
SMILES: O=C(CCCCCCS)N1CCc2ccccc2C1

hepatocyte CLint at 5 µM [4]: 14.7 µL/min/1e6 cells
Stability [6]: Stable
half-life at 5 µM [7]: 47.5 min
Stability [8]: Stable
SMILES: O=C(CCCCCCC(=O)Nc1ccccc1)NO [VORINOSTAT]
Activity (Mus musculus [5]): 4%

IC50 (Histone deacetylase [9]): 200 nM
Ratio [10]: 4.2
hepatocyte CLint at 5 µM [4]: 252 µL/min/1e6 cells
IC50 (Histone deacetylase [13]): 5 nM
solubility [14]: > 10000 µg/mL
Ratio [15]: 6.9
half-life at 5 µM [7]: 2.7 min
SMILES: CC(=O)SCCCCC[C@H](NC(=O)[C@H]1CCC(=O)N1)C(=O)Nc1ccccc1
Activity (Mus musculus [11]): 7%
IC50 (NCI-H460): 70 nM
IC50 [12]: 75 nM
inhibition in vivo at 60 mg/kg (A2780): 89%
inhibition in vivo at 60 mg/kg [16]: 62%
Activity (Mus musculus [17]): 1%
